The source of these data is ChEMBL document CHEMBL4699653, “Hydroxamate-Based Selective Macrophage Elastase (MMP-12) Inhibitors and Radiotracers for Molecular Imaging” (J Med Chem, 2020).

The source made the active and inactive calls. No cut-off for these calls is given here.

Test [1] has as its target Macrophage metalloelastase (Homo sapiens, UniProt P39900). The test can be described thus: Inhibition of human recombinant MMP12 using Mca-Lys-Pro-Leu-Gly-Leu-Dpa-Ala-Arg-NH2 substrate by spectrophotometry. The method in brief: (§1)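 Fluorogenic cleavage kinetics with 0.2–0.5 nM recombinant human MMP in 50 mM Tris/HCl pH 6.8 with 10 mM CaCl2 at 25 °C. […] Fluorescence is monitored. Ki is derived by the Horovitz–Levitski method, as the mean ± SD of three experiments.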

Test [2] has as its target 72 kDa type IV collagenase (Homo sapiens, UniProt P08253). Briefly: Inhibition of human recombinant MMP2 using Mca-Lys-Pro-Leu-Gly-Leu-Dpa-Ala-Arg-NH2 substrate by spectrophotometry. In short, it runs like this:
as §1

Test [3] concerns the target Macrophage metalloelastase (Mus musculus) (UniProt P34960). The test can be described thus: Inhibition of mouse recombinant MMP12 using Mca-Lys-Pro-Leu-Gly-Leu-Dpa-Ala-Arg-NH2 substrate by spectrophotometry.
The target in test [4] is Matrix metalloproteinase-9 (Homo sapiens, UniProt P14780). Briefly: Inhibition of human recombinant MMP9 using Mca-Lys-Pro-Leu-Gly-Leu-Dpa-Ala-Arg-NH2 substrate by spectrophotometry. In short, it runs like this: as §1
Test [5] deals with Collagenase 3 (Homo sapiens, UniProt P45452). Briefly: Inhibition of human recombinant MMP13 using Mca-Lys-Pro-Leu-Gly-Leu-Dpa-Ala-Arg-NH2 substrate by spectrophotometry. The method in brief: as §1
Test [6] addresses T1, Matrilysin (Homo sapiens, UniProt P09237).
T1 sequence (P09237 whole entry): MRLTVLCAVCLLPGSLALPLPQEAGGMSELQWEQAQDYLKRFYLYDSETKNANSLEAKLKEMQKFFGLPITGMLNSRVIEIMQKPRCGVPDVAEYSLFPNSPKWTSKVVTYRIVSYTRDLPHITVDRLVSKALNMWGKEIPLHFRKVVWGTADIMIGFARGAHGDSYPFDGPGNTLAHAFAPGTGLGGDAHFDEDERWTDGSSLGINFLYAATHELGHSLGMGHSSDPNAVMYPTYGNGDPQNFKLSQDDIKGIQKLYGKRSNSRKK
The test can be described thus: Inhibition of human recombinant MMP7 using Mca-Lys-Pro-Leu-Gly-Leu-Dpa-Ala-Arg-NH2 substrate by spectrophotometry. In short, it runs like this:
as §1

The species entered for test [7] is Homo sapiens. Briefly: Selectivity index, ratio of Ki for inhibition of human recombinant MMP7 for Ki for inhibition of human recombinant MMP12.
The species entered for test [8] is Homo sapiens. Briefly: Selectivity index, ratio of Ki for inhibition of human recombinant MMP13 for Ki for inhibition of human recombinant MMP12.
Test [9] is filed under the species Homo sapiens. The test can be described thus: Selectivity index, ratio of Ki for inhibition of human recombinant MMP9 for Ki for inhibition of human recombinant MMP12.

Chain of Matrix metalloproteinase-9 (P14780 whole entry): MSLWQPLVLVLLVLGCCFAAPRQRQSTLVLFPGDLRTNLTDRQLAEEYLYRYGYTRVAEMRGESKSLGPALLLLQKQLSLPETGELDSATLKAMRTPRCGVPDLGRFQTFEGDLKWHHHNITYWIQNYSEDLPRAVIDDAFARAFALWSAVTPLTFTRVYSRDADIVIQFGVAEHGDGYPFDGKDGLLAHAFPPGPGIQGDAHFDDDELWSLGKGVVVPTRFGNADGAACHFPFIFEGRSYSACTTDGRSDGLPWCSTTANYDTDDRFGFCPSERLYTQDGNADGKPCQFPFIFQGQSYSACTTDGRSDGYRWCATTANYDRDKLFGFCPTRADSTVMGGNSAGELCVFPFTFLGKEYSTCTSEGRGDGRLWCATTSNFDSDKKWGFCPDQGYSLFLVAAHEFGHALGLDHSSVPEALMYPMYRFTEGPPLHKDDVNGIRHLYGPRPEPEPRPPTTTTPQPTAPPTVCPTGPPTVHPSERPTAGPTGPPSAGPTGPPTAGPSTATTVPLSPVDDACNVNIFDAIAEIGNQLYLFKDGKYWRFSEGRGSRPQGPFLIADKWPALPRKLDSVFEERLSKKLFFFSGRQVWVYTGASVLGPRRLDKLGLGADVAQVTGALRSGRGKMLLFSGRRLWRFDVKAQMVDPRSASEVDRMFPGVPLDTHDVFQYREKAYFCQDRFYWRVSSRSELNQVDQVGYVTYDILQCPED
Chain of Macrophage metalloelastase (Mus musculus) (P34960 110-473 limits assumed): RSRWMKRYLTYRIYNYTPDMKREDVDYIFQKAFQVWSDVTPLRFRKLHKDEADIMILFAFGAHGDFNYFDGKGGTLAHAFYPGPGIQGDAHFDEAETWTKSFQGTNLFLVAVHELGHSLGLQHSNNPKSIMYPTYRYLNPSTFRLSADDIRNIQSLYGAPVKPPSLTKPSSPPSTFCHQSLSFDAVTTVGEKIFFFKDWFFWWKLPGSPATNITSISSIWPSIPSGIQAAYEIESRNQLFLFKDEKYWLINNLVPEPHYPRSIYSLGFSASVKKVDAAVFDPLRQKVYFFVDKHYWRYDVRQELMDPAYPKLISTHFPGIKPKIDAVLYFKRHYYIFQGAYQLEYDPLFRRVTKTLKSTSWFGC
Chain of 72 kDa type IV collagenase (P08253 whole entry): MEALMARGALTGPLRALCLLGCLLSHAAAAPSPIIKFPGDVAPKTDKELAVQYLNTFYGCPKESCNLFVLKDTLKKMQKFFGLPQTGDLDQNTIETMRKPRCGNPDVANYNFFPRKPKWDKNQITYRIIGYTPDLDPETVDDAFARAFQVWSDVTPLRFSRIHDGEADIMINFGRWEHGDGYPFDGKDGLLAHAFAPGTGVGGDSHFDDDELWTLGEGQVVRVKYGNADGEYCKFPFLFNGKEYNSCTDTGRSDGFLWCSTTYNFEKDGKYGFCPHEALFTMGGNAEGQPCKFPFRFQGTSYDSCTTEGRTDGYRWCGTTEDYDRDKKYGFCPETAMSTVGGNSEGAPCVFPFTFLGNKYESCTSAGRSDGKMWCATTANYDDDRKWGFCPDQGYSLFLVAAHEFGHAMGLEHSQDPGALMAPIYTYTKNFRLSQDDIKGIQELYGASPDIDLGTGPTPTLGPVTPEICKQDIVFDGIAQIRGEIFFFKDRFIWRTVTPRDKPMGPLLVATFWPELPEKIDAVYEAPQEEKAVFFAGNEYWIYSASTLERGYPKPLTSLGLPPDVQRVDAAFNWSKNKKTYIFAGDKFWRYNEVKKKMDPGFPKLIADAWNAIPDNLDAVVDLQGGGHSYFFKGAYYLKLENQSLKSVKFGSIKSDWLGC
Chain of Macrophage metalloelastase (P39900 whole entry): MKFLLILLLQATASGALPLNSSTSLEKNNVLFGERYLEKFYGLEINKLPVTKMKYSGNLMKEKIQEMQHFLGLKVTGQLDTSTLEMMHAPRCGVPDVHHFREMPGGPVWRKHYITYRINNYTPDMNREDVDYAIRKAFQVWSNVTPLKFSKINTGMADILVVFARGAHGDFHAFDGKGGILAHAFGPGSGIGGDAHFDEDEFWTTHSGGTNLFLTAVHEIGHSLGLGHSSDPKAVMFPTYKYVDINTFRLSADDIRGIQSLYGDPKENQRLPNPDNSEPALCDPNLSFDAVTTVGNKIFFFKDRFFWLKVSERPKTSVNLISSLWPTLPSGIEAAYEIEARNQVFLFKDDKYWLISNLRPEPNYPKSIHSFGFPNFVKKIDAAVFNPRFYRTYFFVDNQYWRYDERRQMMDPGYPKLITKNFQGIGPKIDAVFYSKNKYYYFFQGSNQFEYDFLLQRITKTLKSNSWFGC

Regarding `CC(C)C[C@H]1C(=O)N[C@H](C(=O)O)Cc2ccc(cc2)OCCC[C@@H]1C(=O)NO`, the Ki in test [1] is 1.1 nM; in [2] it was 300 nM; in test [4], 1100 nM; in [5], 31 nM; in test [6], 39 nM. Besides, in [3], the “inhibition (qualitative)” value is “Active”.

In the case of `CC(C)C[C@H](CC(=O)NO)C(=O)N[C@@H](Cc1ccccc1)C(=O)O`, the Ki in [1] came out at 11.8 nM; in [2], 164 nM; in test [4], 125 nM; in test [5], 81 nM; in test [6], 323 nM. In test [3], the “inhibition (qualitative)” value is “Active”.

`CC(C)C[C@H]1C(=O)N[C@H](C(=O)N[C@@H](CCC(=O)O)C(=O)O)Cc2ccc(cc2)OCCC[C@@H]1C(=O)NO`: the Ki in test [1] was determined as 1.2 nM; in [2], 396 nM; in test [4] it was 2110 nM; in [5], 89 nM; in [6], 14.6 nM. Further, the “inhibition (qualitative)” value in test [3] is “Active”. Also, the figures for the Ratio Ki in test [7] and in [8] were 12 and 74, respectively.

For the compound `CNC(=O)[C@H](CCCNC(=N)N)NC(=O)[C@@H]1Cc2ccc(cc2)OCCC[C@H](C(=O)NO)[C@@H](CC(C)C)C(=O)N1`, the “inhibition (qualitative)” value in [3] is “Active”.

As for `CC(C)C[C@H](CC(=O)NO)C(=O)N[C@@H](Cc1ccc(OCCNC(=O)c2ccc(NN)nc2)cc1)C(=O)O`, the Ki in test [1] was 8.9 nM; in test [2] it was > 5000 nM; in test [4], 155 nM; in test [5] it was > 5000 nM; in [6], > 5000 nM. Also, the “inhibition (qualitative)” value in test [3] was “Active”. Further, the Ratio Ki in test [9] worked out at 17.

On to `CC(C)C[C@H](CC(=O)NO)C(=O)N[C@@H](Cc1ccccc1)C(=O)N[C@@H](CCC(=O)O)C(=O)NCCNC(=O)c1ccc(NN)nc1`, for which the Ki in test [1] was 7.5 nM; in test [2] it was 222 nM; in test [4], 1300 nM; in test [5], 78 nM; in test [6], 615 nM. The “inhibition (qualitative)” value in test [3] was “Active”.

As usually defined, the Ki is a measure of affinity in units of concentration, obtained from inhibition or displacement.
